# Results: PubChem BioAssay AID1448 (The Scripps Research Institute Molecular Screening Center, 2008)
# Out of some 220,000 compounds screened, about 630 (0.29%) were called active. The sample as a whole holds a higher share of actives than the screen did. A number with no mark means an inactive call.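 The calls were made as follows: active = activation above its plate's cutoff, the mean activation of the plate's test wells plus 3 SD (cut at about 12% in these data); inactive = the rest.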
# Molecular target: Mucolipin-3 (Homo sapiens) (UniProt Q8TDD5)
# Sequence (Q8TDD5 whole entry, looked up): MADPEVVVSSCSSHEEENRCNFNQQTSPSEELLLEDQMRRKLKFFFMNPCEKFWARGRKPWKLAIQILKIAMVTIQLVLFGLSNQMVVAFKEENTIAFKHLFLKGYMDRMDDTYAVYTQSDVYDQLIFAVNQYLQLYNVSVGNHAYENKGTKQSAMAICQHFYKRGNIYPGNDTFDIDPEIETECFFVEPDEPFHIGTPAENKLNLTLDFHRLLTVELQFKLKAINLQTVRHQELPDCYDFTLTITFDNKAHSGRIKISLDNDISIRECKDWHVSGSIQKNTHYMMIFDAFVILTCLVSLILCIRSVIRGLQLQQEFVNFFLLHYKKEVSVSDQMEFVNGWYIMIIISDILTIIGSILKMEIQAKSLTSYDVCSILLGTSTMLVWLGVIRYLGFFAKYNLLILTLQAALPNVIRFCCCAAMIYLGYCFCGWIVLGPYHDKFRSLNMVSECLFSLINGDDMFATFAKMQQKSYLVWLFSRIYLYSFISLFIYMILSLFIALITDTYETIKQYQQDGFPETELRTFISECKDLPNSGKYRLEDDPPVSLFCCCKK
# Test: activators of mucolipin-3 cation channel – cell-based, HEK293 TRPML3-YFP, Fluo-8 calcium fluorescence, 3 µM, primary screen (AID 1448)
# Settings: at 3 µM, stronger effect = higher value, 100% = the carbachol control signal
# Method in brief: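 Test system – HEK293 line with stable expression of human TRPML3-YFP channel · Control set – carbachol 87 µM final as high control (100%), DMSO as low control (0%) · Signal – Fluo-8 calcium dye fluorescence, ex 470-495, em 515-575 nm · Incubation – 1-h 37 °C dye load, 5-s basal, 120-s post-compound reads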
row,SMILES,activation
1,OCC(O)CN(c1ccccc1)c1ccccc1 (stereo not given),0.25%
2,Cn1c(SCC(=O)c2ccc(F)cc2)nnc1-c1ccccn1,-0.33%
3,C[C@@H](NC(=O)OC(C)(C)C)c1nnc(S(=O)(=O)Cc2ccccc2)o1,1.12%
4,Cc1nc(COc2cccc(Cl)c2)sc1C(=O)/C=C/N(C)C,-0.16%
5,Cc1cs/c(=N\N=C\c2ccc(O)cc2)n1Cc1ccco1,-0.12%
6,O=C(Nc1ccc(S(=O)(=O)Nc2nccs2)cc1)c1cc(-c2ccncc2)nc2ccccc12,0.93%
7,CC(NC(=O)COC(=O)C1CCN(S(=O)(=O)c2ccccc2C(F)(F)F)CC1)c1ccccc1 (stereo not given),-0.74%
8,O=C(NC(CC(=O)N1CCN(c2ccccc2)CC1)c1ccccc1)c1ccccc1Cl (stereo not given),-0.24%
9,O=C(CSc1nnc(-c2ccccc2)o1)N1CCOCC1,0.92%
10,Cc1ccc(C(=O)N2CCN(S(=O)(=O)N3CCOCC3)CC2)cc1,0.24%
11,COc1cc(OC)cc(C(=O)N[C@H](C(=O)OCC(=O)NC(C)c2ccccc2)C(C)C)c1 (stereo not given in full),17.2% (active)
12,O=C(COC(=O)c1c2c(nc3ccccc13)/C(=C\c1cccs1)CCC2)Nc1ccccc1Cl,0.46%
13,COc1ccc(NS(=O)(=O)c2ccc(Oc3c(C#N)cccc3C#N)cc2)cc1,4.31%
14,CCc1ccc2ncc(C(=O)c3ccccc3)c(N3CCOCC3)c2c1,-0.05%
15,COCc1cc(=O)[nH]c(SC)n1,0.74%
16,COc1ccc(N(CCC#N)S(=O)(=O)c2ccc(Cl)cc2)cc1,11.9% (active)
17,O=C(NCCN1CCOCC1)c1ccc2c(c1)N(Cc1ccc(Cl)cc1)CCS2,0.23%
18,Cc1nonc1C1CCCN1Cc1nc(-c2ccc(F)cc2F)oc1C (stereo not given),0.58%
19,CN(Cc1nc(-c2cnccn2)no1)Cc1n[nH]c2c1CCCCC2,0.69%
20,Cc1cccn2c(=O)c(/C=C3\SC(=S)N(CC(C)C)C3=O)c(NCCCOC(C)C)nc12,0.65%
21,CCOC(=O)N1CCN(C(=O)CN(c2ccc(C)c(C)c2)S(=O)(=O)c2ccccc2)CC1,0.07%
22,O=[N+]([O-])c1cc(S(=O)(=O)Nc2cccc(Cl)c2)ccc1N=Nc1c(O)[nH]c2ccccc12,0.58%
23,O=C(Nc1ccc(N2CCN(C(=O)c3ccccc3)CC2)c(Cl)c1)c1ncn[nH]1,-0.11%

row,SMILES,activation
1,COc1cc(OC)cc(/C(N)=N/O)c1,0.62%
2,COc1cc(OC)cc(C(=O)N[C@H](C(=O)Nc2nc3ccccc3[nH]2)C(C)C)c1,0.87%
3,Cc1cc(NC(=O)CCC(=O)N(CC(=O)NCC2CCCO2)c2ccccc2C)no1 (stereo not given),-0.47%
4,CCC(C)NC(=O)c1ccc(N2CCC3(CC2)OCCO3)c([N+](=O)[O-])c1 (stereo not given),-0.07%
5,CCOC(=O)c1c(-c2ccccc2)csc1NC(=S)NC(=O)c1ccccc1,-0.33%
6,Cc1[nH]n(-c2ccccc2)c(=O)c1N=Nc1ccccc1C(=O)N1CCCCC1,0.09%
7,CCOc1ccc(Br)cc1S(=O)(=O)Nc1ccc(C(=O)OC(C)C(=O)N(C)c2ccccc2)cc1 (stereo not given),0.82%
8,COC(=O)C1=C(C)N(c2ccc(Br)cc2)C(=O)/C1=C\c1ccco1,0.24%
9,COc1cc(N/C=C2\CC(=O)NC(C)=C2C#N)cc(OC)c1OC,0.7%
10,COc1ccc(S(=O)(=O)N2CCCC2)c(C)c1C,13.3% (active)
11,O=C(NCCN1C(=O)S/C(=C\c2cccnc2)C1=O)c1ccc(S(=O)(=O)N2CCCC2)cc1,-0.11%
12,Cc1ccc(O)c(NC(=S)NC(=O)COc2ccc(Br)cc2)c1,20.5% (active)
13,CC(C[N+](C)(C)C)OC(N)=O (stereo not given),3.52%
14,COc1ccc(Br)cc1CN(C)CC(=O)Nc1cc(Cl)cc(Cl)c1,0.63%
15,COc1ccc(N=C(C)c2sc3ccccc3c2O)cc1,2.16%
16,COc1ccc(N(Cc2ccccc2)S(=O)(=O)c2cccc(C(=O)O)c2)cc1,0.34%
17,CC1=CC(C)(C)N(C(=O)CSc2nccn2C)c2cc(C)ccc21,-1.12%
18,Cc1ccc2c(c1)-c1c(ssc1=S)C(C)(C)N2C(=O)CN1C(=O)c2ccccc2C1=O,-0.04%
19,COc1ccc(NC(=O)Cn2c(=O)n(Cc3ccco3)c(=O)c3ccccc32)cc1,0.61%
20,COc1ccc(F)cc1S(=O)(=O)N1CCCCC1,0.95%
21,COc1ccc(C[C@H]2CN3C(=NC[C@H]3C)N2CCNC(=O)CCC2CCCCC2)cc1,0.4%
22,Cc1nn(CC(=O)Nc2ccc3c(c2)OCO3)c(C)c1[N+](=O)[O-],-0.67%
23,COc1ccc(S(=O)(=O)N(C)CC(=O)N2CCCC2)cc1Cl,0.85%

row,SMILES,activation
1,CN(CC(=O)Nc1cccc(F)c1)CC(=O)Nc1cccc([N+](=O)[O-])c1,26.9% (active)
2,COc1ccc(S(=O)(=O)N2CCCCC2)cc1Br,9.19%
3,COc1cc(NC(=O)c2ccccc2NS(=O)(=O)c2ccc(Cl)s2)cc(OC)c1,12.1% (active)
4,CC1CCCC(C)N1C(=O)CN1CCN(c2nc(-c3ccc(F)cc3)cs2)CC1 (stereo not given),12.9% (active)
5,O=C(NNS(=O)(=O)Cc1ccccc1)c1ccc([N+](=O)[O-])cc1,0.34%
6,Cc1cc2nc3c(=O)n(Cc4ccccc4)c(=O)[nH]c3nc2cc1N,23.9% (active)
7,CCN1CCN(CCNC(=O)c2ccc(/C=C3/Sc4ccccc4N(Cc4cccc(C)c4)C3=O)cc2)CC1,1.89%
8,CCOc1ccc(S(=O)(=O)N2CCCCCC2)c2ccccc12,101% (active)
9,COc1ccc(S(=O)(=O)NC(C)C(=O)Nc2cccc([N+](=O)[O-])c2)cc1 (stereo not given),-0.47%
10,O=C(CCc1ccccc1)Nc1ncc([N+](=O)[O-])s1,8.03%
11,COc1ccc(Cl)cc1N(CC(=O)N/N=C/c1ccc(OCC(N)=O)cc1)S(C)(=O)=O,0.86%
12,CN(C)c1ccnc2sc(C(=O)c3ccccc3)c(N)c12,-0.55%
13,CCN(C(=O)Cc1nc(N)n[nH]1)C1(C(=O)Nc2ccccc2)CCCCC1,-0.28%
14,CC1(C)CCCC2=C1CC1C(=O)N(c3ccccc3)C(=O)C1C2 (stereo not given),22.9% (active)
15,COc1cc(OC)c(-n2cc(-c3ccc(Cl)cc3)[nH]c2=O)cc1Cl,12.1% (active)
16,COc1ccc(N2C(=O)c3cccc4cccc(c34)C2=O)nn1,-0.51%
17,O=C(COC(=O)c1ccc(NS(=O)(=O)c2cccs2)cc1O)Nc1ccc(F)cc1,0.82%
18,O=S(=O)(N1CCCCC1)N1CCNCC1,0.7%
19,CCN(CC)C(=O)CSc1nc2ccccc2n1CC(=O)N1CCN(c2ccccc2OC)CC1,-0.02%
20,COCCCNC(=S)NC(=O)c1ccccc1,0.01%
21,O=C(Nc1ccccc1C(=O)O)c1cc(S(=O)(=O)N2CCCCC2)cs1,-0.64%
22,CC(=O)Oc1ccccc1C(=O)Nc1ncc([N+](=O)[O-])s1,16.7% (active)
23,CCC(C(=O)Nc1ccc2c(c1)OCCO2)c1ccccc1 (stereo not given),-0.06%

row,SMILES,activation
1,O=C1/C(=C/c2cccs2)SC(=S)N1C1CCS(=O)(=O)C1 (stereo not given),0.54%
2,COc1ccc(-c2noc(-c3ccc(C)cc3)n2)cc1,1.08%
3,CCCCN(CCCC)CC(O)Cn1c2ccccc2c(=O)c2ccccc21 (stereo not given),0.31%
4,CCN(CC)c1ccc(C(=O)c2cnc(/N=C/N(C)C)s2)cc1,-0.38%
5,COc1cc2nc(CN(C)Cc3ccc(F)cc3)[nH]c(=O)c2cc1OC,0.67%
6,COc1ccc(Cl)cc1N(CC(=O)N1CCCCC1)S(C)(=O)=O,56.7% (active)
7,CC1=NN(Cc2ccccc2)C(=O)/C1=C/c1ccc(N(C)C)cc1,-2.14%
8,Cc1cc(Cl)ccc1OCc1nc(-c2ccncc2)no1,-0.07%
9,COc1ccc(C(=O)NC(=S)NNC(=O)c2c(-c3ccccc3)noc2C)cc1,31.2% (active)
10,Cc1nn(C)cc1N1C(=O)c2cccc3c(N)ccc(c23)C1=O,16.9% (active)
11,CCC(C)(C)NC(=O)C(c1ccc(O)cc1)N(C(=O)Cn1nnc2ccccc21)c1ccc(NC(C)=O)cc1 (stereo not given),0.14%
12,COc1cc(OC)c(-n2c(C)cc(C=O)c2C)cc1Cl,-0.32%
13,COCc1[nH][nH]c(=O)c1C=Nc1ccc(F)cc1F,0.21%
14,c1ccc2c(C[n+]3csc4ccccc43)cccc2c1,34.1% (active)
15,CCOC(=O)CC1C(=O)NCCN1C(=O)COc1ccc(Br)cc1C (stereo not given),-0.14%
16,Cc1ccc(CN(C)CC(=O)Nc2cccc([N+](=O)[O-])c2)o1,-0.52%
17,COc1ccc(-c2noc(CSc3ccc(C)cc3)n2)cc1,0.35%
18,O=C(c1nnc(-c2ccc(Cl)cc2)o1)C1CCCC1,0.06%
19,CCN(CC)c1ccc2cc(C(=O)O)c(=O)oc2c1,0.92%
20,CC(CC(=O)C1C(C)C=CCC1(C)C)NNC(N)=O (stereo not given),0.6%
21,CCC(C(=O)OCC(=O)Nc1ccc(C(=O)Nc2ccc(OC)cc2)cc1)c1ccccc1 (stereo not given),1.2%
